Test results published in ChEMBL document CHEMBL4130629 (J Med Chem, 2018).
In brackets after ≈: the same amount, converted by molar mass.

Experiments:
[1] = Metabolic stability in rat liver microsomes assessed as parent compound remaining after 10 mins; format: ADME, microsome; details: read-out: Stability
Summary of the method: (§1)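 Compound at 3 μM was incubated with human or rat liver microsomes, and the percentage of parent compound remaining was measured after 10 min.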

[2] = system: Human immunodeficiency virus 1; experiment: Antiviral activity against ENV pseudotyped CCR5-tropic HIV1 […] infected in human HeLa67 cells after 3 days by luciferase reporter gene assay; format: functional, organism-based; details: Human immunodeficiency virus 1, HeLa67, 72 h
Summary of the method: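 Single-cycle infection with env-deleted, luciferase-reporter HIV-1 pseudotyped with the JRFL (CCR5) envelope, supplied by transfection; viral titers normalized by luminescence without compound. HeLa 67 cells were infected in the presence of compounds given as 3-fold serial dilutions made from 30 mM DMSO stocks.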

[3] = Metabolic stability in human liver microsomes assessed as parent compound remaining after 10 mins; format: ADME, microsome; details: read-out: Stability; summary of the method: as §1
[4] = Permeability in human Caco2 cells; format: ADME, cell-based; details: Caco-2, read-out: permeability
[5] = Aqueous solubility of the compound; format: physicochemical; details: buffer
MT2 = experiment: Cytotoxicity against human MT2 cells assessed as decrease in cell viability after 3 days […]; format: functional; details: MT2, 72 h
[6] = Oral bioavailability in Sprague-Dawley rat at 5 mg/kg; format: ADME, organism-based; details: in vivo
Summary of the method: (§2)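 Male Sprague-Dawley rats (300−350 g) with jugular vein and/or bile duct cannulas, n = 3 per route; dosed as a solution in PEG-400/ethanol (90/10). The iv dose was 1 mg/kg given as a 0.5 min bolus, with jugular blood sampled from 2 to 1440 min. The po dose was 5 mg/kg after an overnight fast, sampled from 15 to 1440 min. Plasma was taken from EDTA blood.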

[7] = Half life in Sprague-Dawley rat at 1 mg/kg, iv; format: ADME, organism-based; details: in vivo
[8] = Volume of distribution at steady state in Sprague-Dawley rat at 1 mg/kg, iv; format: ADME, organism-based; details: in vivo, read-out: Vdss; summary of the method: as §2
[9] = AUC in Sprague-Dawley rat at 5 mg/kg, po after 24 hrs; format: ADME, organism-based; design: time < 24 hr, dose 5 mg/kg, route oral; details: in vivo; summary of the method: as §2
[10] = Half life in human liver microsomes; format: ADME, microsome
[11] = Clearance in Sprague-Dawley rat at 1 mg/kg, iv; format: ADME, organism-based; details: in vivo
[12] = Half life in rat liver microsomes; format: ADME, microsome

SMILES | remaining at 10 min [1] | EC50 [2] | remaining at 10 min [3] | Papp [4] | solubility [5] | bioavailability [6] | half-life [7] | Vd [8] | AUC at 24 h [9] | half-life [10] | clearance [11] | half-life [12] | CC50 (MT2)
CCNC(=O)c1ncn(-c2ncc(OC)c3c(C(=O)C(=O)N4CCN(C(=O)c5ccccc5)CC4)c[nH]c23)n1 | 100% | 0.14 nM | 97% | < 1.5 ×10⁻⁶ cm/s | 58 µg/mL (≈ 109 µM) |  |  |  |  |  |  |  | > 300000 nM
COc1cnc(-n2ccc(C)n2)c2[nH]cc(C(=O)C(=O)N3CCN(C(=O)c4ccccc4)[C@H](C)C3)c12 | 78% | 0.16 nM | 72% | 20 ×10⁻⁶ cm/s | 69 µg/mL (≈ 142 µM) | 72.8% | 0.56 h | 0.47 L/kg | 13.2 µM·h |  |  |  | 142000 nM
COc1cnc(-c2cncnc2)c2[nH]cc(C(=O)C(=O)N3CCN(C(=O)c4ccccc4)CC3)c12 |  | 0.51 nM |  | 1.5 to 4.9 ×10⁻⁶ cm/s |  |  |  |  |  | > 1.67 h |  | > 1.67 h | > 300000 nM
COc1cnc(-n2cnc(C)n2)c2[nH]cc(C(=O)C(=O)N3CCN(C(=O)c4ccccc4)[C@H](C)C3)c12 | 98% | 0.18 nM | 94% | 12.8 ×10⁻⁶ cm/s |  | 104% | 3 h | 0.34 L/kg | 88 µM·h |  |  |  | > 300000 nM
COc1cnc(-n2ccc(CO)n2)c2[nH]cc(C(=O)C(=O)N3CCN(C(=O)c4ccccc4)[C@H](C)C3)c12 | 90% | 0.14 nM | 81% |  |  | 19% | 2.9 h | 1.1 L/kg | 1.99 µM·h |  |  |  | > 300000 nM
COc1cnc(-n2cnc(N)n2)c2[nH]cc(C(=O)C(=O)N3CCN(C(=O)c4ccccc4)[C@H](C)C3)c12 | 99% | 0.17 nM | 95% | < 1.5 ×10⁻⁶ cm/s |  |  |  |  |  |  |  |  | > 300000 nM
O=C(C(=O)N1CCN(C(=O)c2ccccc2)CC1)c1c[nH]c2ccccc12 |  |  |  | > 10 ×10⁻⁶ cm/s |  |  |  |  |  | > 1.67 h |  | > 1.67 h | 
COc1cnc(-c2cncc(=O)[nH]2)c2[nH]cc(C(=O)C(=O)N3CCN(C(=O)c4ccccc4)CC3)c12 | 100% | 0.21 nM | 100% | 6.6 ×10⁻⁶ cm/s |  | 0.43% | 0.8 h | 0.18 L/kg | 0.13 µM·h | > 1.67 h | 5.6 mL/min/kg |  | > 300000 nM
COc1cnc(-c2cnccn2)c2[nH]cc(C(=O)C(=O)N3CCN(C(=O)c4ccccn4)[C@H](C)C3)c12 | 80% | 0.4 nM | 95% | 12.5 ×10⁻⁶ cm/s |  | 61% | 2.4 h | 1.1 L/kg | 7.8 µM·h |  | 8.8 mL/min/kg |  | > 300000 nM
COc1cnc(-n2cccn2)c2[nH]cc(C(=O)C(=O)N3CCN(C(=O)c4ccccc4)CC3)c12 |  | 0.58 nM |  | < 1.5 ×10⁻⁶ cm/s |  | 77.1% | 1.8 h | 0.48 L/kg | 25.6 µM·h | > 1.67 h | 5.6 mL/min/kg | > 1.67 h | 288000 nM
COc1cnc(-n2cc(C)nn2)c2[nH]cc(C(=O)C(=O)N3CCN(C(=O)c4ccccc4)[C@H](C)C3)c12 | 76% | 0.13 nM | 74% | 22.4 ×10⁻⁶ cm/s |  | 65.5% | 1.4 h | 0.29 L/kg | 34.8 µM·h |  | 4.3 mL/min/kg |  | 124000 nM

Continued by falling EC50 [2], values first:

remaining at 10 min [1] | EC50 [2] | remaining at 10 min [3] | Papp [4] | solubility [5] | bioavailability [6] | half-life [7] | Vd [8] | AUC at 24 h [9] | half-life [10] | clearance [11] | half-life [12] | SMILES | CC50 (MT2)
27% | 0.11 nM | 100% |  |  | 85% | 4 h | 1.9 L/kg | 14.6 µM·h | > 1.67 h |  |  | COc1cnc(-c2cnccn2)c2[nH]cc(C(=O)C(=O)N3CCN(C(=O)c4ccccn4)CC3)c12 | > 300000 nM
 | 0.09 nM |  | 2.2 ×10⁻⁶ cm/s |  |  |  |  |  | 1.67 h |  | 1.67 h | COCc1ncn(-c2ncc(OC)c3c(C(=O)C(=O)N4CCN(C(=O)c5ccccc5)[C@H](C)C4)c[nH]c23)n1 | > 300000 nM
95% | 0.09 nM | 97% | < 1.5 ×10⁻⁶ cm/s |  |  |  |  |  |  |  |  | COCc1ncn(-c2ncc(OC)c3c(C(=O)C(=O)N4CCN(C(=O)c5ccccc5)CC4)c[nH]c23)n1 | > 300000 nM
78% | 0.08 nM | 83% | 14.3 ×10⁻⁶ cm/s |  | 59% | 0.7 h | 0.49 L/kg | 8.6 µM·h |  | 12 mL/min/kg |  | COc1cnc(-n2ccnn2)c2[nH]cc(C(=O)C(=O)N3CCN(C(=O)c4ccccc4)[C@H](C)C3)c12 | > 150000 nM
90% | 0.08 nM | 84% | 31.5 ×10⁻⁶ cm/s |  | 88.4% | 3 h | 0.2 L/kg | 82 µM·h |  |  |  | CCc1ncn(-c2ncc(OC)c3c(C(=O)C(=O)N4CCN(C(=O)c5ccccc5)[C@H](C)C4)c[nH]c23)n1 | 281000 nM
89% | 0.07 nM | 64% | 5.8 ×10⁻⁶ cm/s |  | 52% | 1.5 h | 0.26 L/kg | 13 µM·h |  | 6.1 mL/min/kg |  | COc1cnc(-n2cnc(N3CCOCC3)n2)c2[nH]cc(C(=O)C(=O)N3CCN(C(=O)c4ccccc4)CC3)c12 | 203000 nM
82% | 0.07 nM | 83% | 7.8 ×10⁻⁶ cm/s |  | 59% | 1.6 h | 0.23 L/kg | 43.5 µM·h |  |  |  | COc1cnc(-n2ccnn2)c2[nH]cc(C(=O)C(=O)N3CCN(C(=O)c4ccccc4)CC3)c12 | 225000 nM
84% | 0.06 nM | 94% | 16.6 ×10⁻⁶ cm/s |  |  |  |  |  |  |  |  | COc1cnc(-n2cc(C)nn2)c2[nH]cc(C(=O)C(=O)N3CCN(C(=O)c4ccccc4)CC3)c12 | > 300000 nM
100% | 0.05 nM | 80% | 26 ×10⁻⁶ cm/s | 17 µg/mL (≈ 36 µM) | 43.7% | 0.9 h | 0.23 L/kg | 15.7 µM·h |  |  |  | COc1cnc(-n2ccc(C)n2)c2[nH]cc(C(=O)C(=O)N3CCN(C(=O)c4ccccc4)CC3)c12 | 130000 to 154000 nM
81% | 0.05 nM | 87% | < 1.5 ×10⁻⁶ cm/s |  |  |  |  |  |  |  |  | CNC(=O)c1ccn(-c2ncc(OC)c3c(C(=O)C(=O)N4CCN(C(=O)c5ccccc5)CC4)c[nH]c23)n1 | 166000 nM
94% | 0.05 nM | 100% | 26.1 ×10⁻⁶ cm/s |  | 86% | 3.3 h | 0.12 L/kg | 254 µM·h |  | 0.7 mL/min/kg |  | CCc1ncn(-c2ncc(OC)c3c(C(=O)C(=O)N4CCN(C(=O)c5ccccc5)CC4)c[nH]c23)n1 | 90000 nM
99% | 0.04 nM | 98% | < 1.5 ×10⁻⁶ cm/s |  | 0.8% | 0.5 h | 0.4 L/kg | 0.03 µM·h |  | 57 mL/min/kg |  | COc1cnc(-n2ccc(N)n2)c2[nH]cc(C(=O)C(=O)N3CCN(C(=O)c4ccccc4)CC3)c12 | > 150000 nM
